ChEMBL document CHEMBL4334423, “Synthesis, molecular docking, and biological evaluation of novel 2-pyrazoline derivatives as multifunctional agents for the treatment of Alzheimer's disease” (Medchemcomm, 2019)
The source made the active and inactive calls. The calls are words filed in the database; no cut-off is given here.

Columns and labels:
[1] = Cytotoxicity against mouse L929 cells assessed as cell viability at 10 uM incubated for 24 hrs by MTT assay (reference value: 100%); type: cell-based; details: read-out: Activity
Method in brief: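 L929 cells (ATCC CCL-1) seeded at 5000 per well, exposed to 10 μM compound for 24 h. MTT reagent was added, formazan dissolved in DMSO, and absorbance read at 570 and 690 nm. Viability is expressed relative to a non-treated control taken as 100%.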

[2] = target: Amyloid-beta precursor protein (Homo sapiens) (UniProt P05067); experiment: Inhibition of human amyloid beta (1 to 42) self-induced aggregation assessed as Amyloid beta (1 to 42) aggregation at 100 uM incubated for 48 hrs by thioflavin T-based fluorescence assay (reference value: 100%); design: scale not given: the % may be the effect or the level left
SH-SY5Y [3] = experiment: cells; type: functional; details: Homo sapiens
Cholinesterase [4] = target: T1, Cholinesterase (Equus caballus, UniProt P81908); experiment: Inhibition of equine serum BChE using butyrylthiocholine iodide as substrate by Ellman's method
SH-SY5Y [5] = experiment: cells; type: functional; details: Homo sapiens; remark: listed apart in the source
Acetylcholinesterase [6] = target: T2, Acetylcholinesterase (Homo sapiens, UniProt P22303); experiment: Inhibition of human recombinant AChE expressed in HEK293 cells using acetylthiocholine iodide as substrate by Ellman's method
[7] = Selectivity index, ratio of IC50 for human recombinant AChE expressed in HEK293 cells to IC50 for equine serum BChE; type: cell-based
Method in brief: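 Both enzymes were run by the same Ellman method: substrate 0.2–0.5 mM, DTNB 0.125 mM, 100 mM MOPS pH 8.0, 25 °C, read at 412 nm. IC50 came from dose–response curves, and selectivity = IC50(AChE)/IC50(BChE).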

[8] = target: Amyloid-beta precursor protein (Homo sapiens) (UniProt P05067); experiment: Inhibition of human amyloid beta (1 to 42) self-induced aggregation assessed as Amyloid beta (1 to 42) aggregation at 10 uM incubated for 48 hrs by thioflavin T-based fluorescence assay (reference value: 100%); design: scale not given: the % may be the effect or the level left
Acetylcholinesterase [9] = target: T2, Acetylcholinesterase; experiment: Competitive inhibition of human recombinant AChE expressed in HEK293 cells using acetylthiocholine iodide as substrate by Dixon and slope replot analysis
Method in brief: (§1)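 Ellman assay. Enzyme added last to a mix of thiocholine substrate (0.2–0.5 mM) and 0.125 mM DTNB in 100 mM MOPS pH 8.0 at 25 °C. Absorbance was followed at 412 nm. For kinetics, Dixon plots (1/v versus I) were built at inhibitor 0.5, 1, 10 and 100 μM and fitted with slope replots to get Ki. IC50 came from dose–response curves.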

Cholinesterase [10] = target: T1, Cholinesterase; experiment: Partial non-competitive inhibition of equine serum BChE using butyrylthiocholine iodide as substrate by Dixon and slope replot analysis; method in brief: as §1
[11] = target: Cholinesterase (Equus caballus) (UniProt P81908); experiment: Partial non-competitive inhibition of equine serum BChE assessed as decrease in Vmax with unchanged Km using butyrylthiocholine iodide as substrate by Dixon and slope replot analysis; method in brief: as §1
Cholinesterase (Equus caballus), sequence (P81908 whole entry): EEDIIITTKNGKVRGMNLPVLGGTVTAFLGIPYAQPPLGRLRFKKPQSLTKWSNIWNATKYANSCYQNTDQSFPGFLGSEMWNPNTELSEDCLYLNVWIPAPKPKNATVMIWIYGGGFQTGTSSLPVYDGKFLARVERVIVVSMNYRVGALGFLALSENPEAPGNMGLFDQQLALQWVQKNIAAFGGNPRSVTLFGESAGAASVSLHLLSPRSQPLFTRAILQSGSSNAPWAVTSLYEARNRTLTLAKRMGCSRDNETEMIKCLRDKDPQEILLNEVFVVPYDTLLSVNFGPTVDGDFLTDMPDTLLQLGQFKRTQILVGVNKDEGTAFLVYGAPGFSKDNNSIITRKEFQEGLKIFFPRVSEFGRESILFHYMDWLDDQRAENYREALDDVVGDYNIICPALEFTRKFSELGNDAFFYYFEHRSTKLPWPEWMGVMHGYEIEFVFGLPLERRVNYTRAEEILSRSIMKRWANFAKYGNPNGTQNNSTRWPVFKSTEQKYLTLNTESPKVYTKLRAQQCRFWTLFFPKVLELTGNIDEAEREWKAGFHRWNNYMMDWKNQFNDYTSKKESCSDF

T2 sequence (P22303 whole entry): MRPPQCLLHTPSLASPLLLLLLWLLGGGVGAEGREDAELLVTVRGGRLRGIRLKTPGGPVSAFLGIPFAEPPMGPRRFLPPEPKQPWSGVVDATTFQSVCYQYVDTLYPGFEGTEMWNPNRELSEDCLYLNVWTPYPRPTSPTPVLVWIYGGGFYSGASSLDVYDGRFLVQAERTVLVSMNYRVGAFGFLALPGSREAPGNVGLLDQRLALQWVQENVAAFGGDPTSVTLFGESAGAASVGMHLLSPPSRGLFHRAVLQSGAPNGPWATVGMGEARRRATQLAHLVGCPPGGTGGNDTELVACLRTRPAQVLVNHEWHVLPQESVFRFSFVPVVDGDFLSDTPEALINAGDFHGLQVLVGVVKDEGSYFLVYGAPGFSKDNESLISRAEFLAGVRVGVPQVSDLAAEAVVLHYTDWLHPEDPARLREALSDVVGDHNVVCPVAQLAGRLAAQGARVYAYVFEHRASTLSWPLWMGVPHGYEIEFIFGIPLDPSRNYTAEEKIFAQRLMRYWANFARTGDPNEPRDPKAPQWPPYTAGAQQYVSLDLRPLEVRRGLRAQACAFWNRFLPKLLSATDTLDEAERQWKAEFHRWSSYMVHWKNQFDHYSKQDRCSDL
Amyloid-beta precursor protein (Homo sapiens), sequence (P05067 whole entry): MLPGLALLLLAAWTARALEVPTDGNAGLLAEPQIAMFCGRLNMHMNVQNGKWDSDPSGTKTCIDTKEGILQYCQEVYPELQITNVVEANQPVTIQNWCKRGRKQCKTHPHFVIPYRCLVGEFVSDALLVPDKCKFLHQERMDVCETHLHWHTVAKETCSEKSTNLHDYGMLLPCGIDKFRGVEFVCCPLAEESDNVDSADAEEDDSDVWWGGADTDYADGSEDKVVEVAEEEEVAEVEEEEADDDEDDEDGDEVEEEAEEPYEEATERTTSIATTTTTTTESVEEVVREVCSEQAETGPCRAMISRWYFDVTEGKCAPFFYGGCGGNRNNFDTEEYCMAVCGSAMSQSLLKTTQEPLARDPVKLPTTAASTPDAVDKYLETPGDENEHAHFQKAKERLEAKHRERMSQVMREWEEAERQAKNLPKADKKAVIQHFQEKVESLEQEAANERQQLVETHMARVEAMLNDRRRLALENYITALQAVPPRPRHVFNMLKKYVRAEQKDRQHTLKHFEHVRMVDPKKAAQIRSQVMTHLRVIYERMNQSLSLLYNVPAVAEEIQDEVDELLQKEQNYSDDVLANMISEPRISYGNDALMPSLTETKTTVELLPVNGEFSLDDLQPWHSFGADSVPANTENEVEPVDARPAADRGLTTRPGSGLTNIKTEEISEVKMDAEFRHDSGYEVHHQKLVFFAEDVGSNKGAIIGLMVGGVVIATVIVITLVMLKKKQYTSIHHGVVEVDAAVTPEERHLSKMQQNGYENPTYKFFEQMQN
T1 sequence (P81908 whole entry): as the sequence (P81908 whole entry) above

COc1ccc(C2=NN(C(C)=O)C(c3ccc(N4CCN(Cc5ccccc5)CC4)cc3)C2)cc1OC (stereo unspecified)
viability at 24 h, 10 µM [1]: 93.3%
Activity [2]: 89.8%
viability at 10 µM (SH-SY5Y [3]): 87%
IC50 (Cholinesterase [4]): 0.5 µM
viability at 10 µM (SH-SY5Y [5]): 69.3%
IC50 (Acetylcholinesterase [6]): 62.8 µM
Ratio IC50 [7]: 128

COc1ccc(C2=NN(C(C)=O)C(c3ccc(N4CCN(c5ccccc5)CC4)cc3)C2)cc1OC (stereo unspecified)
IC50 (Cholinesterase [4]): 1900 µM
IC50 (Acetylcholinesterase [6]): 295 µM
Ratio IC50 [7]: 0.2

COc1ccc(C2=NN(C(C)=O)C(c3ccc(N4CCN(Cc5ccccc5)CC4)cc3)C2)cc1 (stereo unspecified)
IC50 (Cholinesterase [4]): 137 µM
IC50 (Acetylcholinesterase [6]): 100 µM
Ratio IC50 [7]: 0.7

COc1ccc(C2=NN(C(C)=O)C(c3ccc(-n4cncn4)cc3)C2)cc1OC (stereo unspecified)
IC50 (Cholinesterase [4]): 27.5 µM
IC50 (Acetylcholinesterase [6]): 955 µM
Ratio IC50 [7]: 34.8

COc1ccc(C2=NN(C(C)=O)C(c3ccc(N4CCC(C)CC4)cc3)C2)cc1OC (stereo unspecified)
viability at 24 h, 10 µM [1]: 95.4%
Activity [8]: 80.6%
Activity [2]: 63.4%
viability at 10 µM (SH-SY5Y [3]): 81.1%
IC50 (Cholinesterase [4]): 3.9 µM
viability at 10 µM (SH-SY5Y [5]): 78.4%
IC50 (Acetylcholinesterase [6]): 77.4 µM
Ratio IC50 [7]: 19.9

CCN1CCN(c2ccc(C3CC(c4ccc(OC)cc4)=NN3C(C)=O)cc2)CC1 (stereo unspecified)
IC50 (Cholinesterase [4]): 217 µM
IC50 (Acetylcholinesterase [6]): 221 µM
Ratio IC50 [7]: 1

COc1ccc(C2=NN(C(C)=O)C(c3ccc(N4CCC(Cc5ccccc5)CC4)cc3)C2)cc1OC (stereo unspecified)
viability at 24 h, 10 µM [1]: 101%
Activity [8]: 82.2%
Activity [2]: 86.4%
viability at 10 µM (SH-SY5Y [3]): 84.4%
IC50 (Cholinesterase [4]): 2.1 µM
viability at 10 µM (SH-SY5Y [5]): 83.5%
IC50 (Acetylcholinesterase [6]): 20.1 µM
Ratio IC50 [7]: 9.8

COc1cc2c(cc1OC)C(=O)C(CC1CCN(Cc3ccccc3)CC1)C2 (stereo unspecified) [DONEPEZIL]
viability at 10 µM (SH-SY5Y [3]): 69%
viability at 10 µM (SH-SY5Y [5]): 62.5%

COc1ccc(C2=NN(C(C)=O)C(c3ccc(-n4ccnc4)cc3)C2)cc1OC (stereo unspecified)
IC50 (Cholinesterase [4]): 32.7 µM
IC50 (Acetylcholinesterase [6]): 206 µM
Ratio IC50 [7]: 6.3

COc1ccc(C2=NN(C(C)=O)C(c3ccc(N4CCN(C)CC4)cc3)C2)cc1OC (stereo unspecified)
Ki (Acetylcholinesterase [9]): 630 nM
viability at 24 h, 10 µM [1]: 93.3%
Activity [2]: 72.6%
viability at 10 µM (SH-SY5Y [3]): 93.6%
IC50 (Cholinesterase [4]): 6 µM
viability at 10 µM (SH-SY5Y [5]): 95.6%
IC50 (Acetylcholinesterase [6]): 6.5 µM
Ratio IC50 [7]: 1.1

COc1ccc(C2=NN(C(C)=O)C(c3ccc(-n4cnc5ccccc54)cc3)C2)cc1OC (stereo unspecified)
IC50 (Cholinesterase [4]): 254 µM
IC50 (Acetylcholinesterase [6]): 319 µM
Ratio IC50 [7]: 1.2

CO[C@H]1/C=C/O[C@@]2(C)Oc3c(C)c(O)c4c(O)c(c(/C=N/N5CCN(C)CC5)c(O)c4c3C2=O)NC(=O)/C(C)=C\C=C\[C@H](C)[C@H](O)[C@@H](C)[C@@H](O)[C@@H](C)[C@H](OC(C)=O)[C@@H]1C
Activity [2]: 48.4%

CCN1CCN(c2ccc(C3CC(c4ccc(OC)c(OC)c4)=NN3C(C)=O)cc2)CC1 (stereo unspecified)
viability at 24 h, 10 µM [1]: 89.2%
Activity [2]: 83.4%
viability at 10 µM (SH-SY5Y [3]): 87.4%
IC50 (Cholinesterase [4]): 0.5 µM
viability at 10 µM (SH-SY5Y [5]): 67.9%
Ki (Cholinesterase [10]): 2220 nM
IC50 (Acetylcholinesterase [6]): 47.9 µM
Ratio IC50 [7]: 104
inhibition [11]: Active
